Measured values from ChEMBL document CHEMBL3393035, “Novel agonists of benzodiazepine receptors: design, synthesis, binding assay and pharmacological evaluation of 1,2,4-triazolo[1,5-a]pyrimidinone and 3-amino-1,2,4-triazole derivatives” (Bioorg Med Chem, 2015).
Activity calls are given as the source filed them. No cut-off for these calls is given here.

What was measured:
[1] = Displacement of [3H]-flumazenil from benzodiazepine receptor in Sprague-Dawley rat brain cortical membranes incubated for 35 mins
Procedure, shortened: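 Rat cortex membranes: homogenized in ice-cold 30 mM Tris-HCl pH 7.4, washed by repeated centrifugation at 4°C, 37°C 30 min preincubation, stored -20°C. 100 µg membrane protein in 50 mM Tris-HCl pH 7.4 with 8.6×10^-5 nmol [3H]-flumazenil plus increasing competitor, 0.5 mL, 30°C 35 min; stopped by centrifugation. NSB with 100 µM diazepam; triplicates; IC50 by nonlinear regression.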

Mus musculus [2] = assay: Induction of anterograde amnesia in NMRI albino mouse assessed as reduction in latency to enter dark compartment at 1 mg/kg, ip by passive avoidance test; format: functional, organism-based; set-up: dose 1 mg/kg
Procedure, shortened: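 Male NMRI mice (18-22 g), n=8 per group, received midazolam i.p. in distilled water, 5 ml/kg. In the passive avoidance test, mice were placed in the lit compartment on the testing day, 24 h later, and latency to enter the dark compartment was recorded. Data are mean + SEM.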

Mus musculus [3] = assay: Anticonvulsant activity in ip dosed NMRI mouse assessed as reduction in MES-induced seizures by measuring occurrence of hind limb tonic extensions dosed 30 mins before MES injection and measured 30 mins post MES challenge; format: functional; conditions: Hindlimb
Procedure, shortened: (§1)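 Male NMRI mice (18-22 g) were given drug i.p. at 5 ml/kg in DMSO:water (1:10), 30 min before maximal electroshock (60 Hz, 37.2 mA, 0.25 s). The read-out was occurrence of hind limb tonic extension.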

Mus musculus [4] = assay: Hypnotic effect in NMRI albino mouse assessed as potentiation of pentobarbital sleeping time by measuring duration of loss of righting reflex at 1.25 to 5 mg/kg, ip co-treated with 10 mg/kg BZD receptor antagonist flumazenil; format: functional, organism-based
Procedure, shortened: (§2)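 Male NMRI mice, 18-22 g, 12 weeks old. Test agent and flumazenil (10 mg/kg) in DMSO:water 1:10, 5 ml/kg i.p., 30 min before pentobarbital 65 mg/kg i.p. (in water). Sleep time is the duration of loss of righting reflex. Mice kept on an electric blanket to prevent hypothermia. n=8 per group, mean + SEM.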

Mus musculus [5] = assay: Toxicity in NMRI albino mouse at 150 mg/kg, ip assessed as induction hypnosis measured after 24 hrs post dose; format: organism-based; set-up: dose 150 mg/kg, route intraperitoneal; conditions: in vivo
Procedure, shortened: (§3)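 Ten randomly selected male NMRI mice given single i.p. doses of 50 or 150 mg/kg in DMSO:water 1:10 (5 ml/kg), then observed for 24 h for toxic reactions, sedation and hypnosis.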

Mus musculus [6] = assay: Anticonvulsant activity in ip dosed NMRI mouse assessed as reduction in PTZ-induced lethal convulsion dosed 30 mins before PTZ injection and co-treated with BZD antagonist flumazenil and measured 30 mins post PTZ challenge; format: functional, organism-based
Procedure, shortened: (§4)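 Male NMRI mice (18-22 g) were given drug i.p. at 5 ml/kg in DMSO:water (1:10), 30 min before PTZ 100 mg/kg i.p. (in water). Mice were watched for 30 min after PTZ and deaths were counted.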

Mus musculus [7] = assay: Induction of anterograde amnesia in NMRI albino mouse assessed as reduction in latency to enter dark compartment at 0.325 to 2.5 mg/kg, ip by passive avoidance test; format: functional, organism-based
Procedure, shortened: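 Male NMRI mice (18-22 g) dosed i.p. in DMSO:water 1:10 (5 ml/kg), 30 min before the test; midazolam 1 mg/kg i.p. in water as reference. On the testing day, 24 h after training, each mouse is placed in the lit compartment and latency to enter the dark compartment is recorded. n=8 per group, mean + SEM.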

Mus musculus [8] = assay: Anticonvulsant activity in ip dosed NMRI mouse assessed as reduction in MES-induced seizures by measuring occurrence of hind limb tonic extensions dosed 30 mins before MES injection and co-treated with 10 mg/kg BZD antagonist flumazenil and measured 30 mins post MES challenge; format: functional, organism-based; set-up: dose 10 mg/kg; conditions: Hindlimb; procedure, shortened: as §1
Mus musculus [9] = assay: Toxicity in NMRI albino mouse at 50 mg/kg, ip assessed as induction of toxic reactions measured after 24 hrs post dose; format: organism-based; set-up: dose 50 mg/kg, route intraperitoneal; conditions: in vivo; procedure, shortened: as §3
Mus musculus [10] = assay: Toxicity in NMRI albino mouse at 50 mg/kg, ip assessed as induction sedation measured after 24 hrs post dose; format: organism-based; set-up: dose 50 mg/kg, route intraperitoneal; conditions: in vivo; procedure, shortened: as §3
Mus musculus [11] = assay: Hypnotic effect in NMRI albino mouse assessed as potentiation of pentobarbital sleeping time by measuring duration of loss of righting reflex at 0.625 mg/kg, ip dosed 30 mins before pentobarbital challenge; format: functional, organism-based; set-up: dose 0.625 mg/kg; procedure, shortened: as §2
Mus musculus [12] = assay: Toxicity in NMRI albino mouse at 50 mg/kg, ip assessed as induction hypnosis measured after 24 hrs post dose; format: organism-based; set-up: dose 50 mg/kg, route intraperitoneal; conditions: in vivo; procedure, shortened: as §3
Mus musculus [13] = assay: Toxicity in NMRI albino mouse at 150 mg/kg, ip assessed as induction of toxic reactions measured after 24 hrs post dose; format: organism-based; set-up: dose 150 mg/kg, route intraperitoneal; conditions: in vivo; procedure, shortened: as §3
Mus musculus [14] = assay: Toxicity in NMRI albino mouse at 150 mg/kg, ip assessed as induction sedation measured after 24 hrs post dose; format: organism-based; set-up: dose 150 mg/kg, route intraperitoneal; conditions: in vivo; procedure, shortened: as §3
Mus musculus [15] = assay: Anticonvulsant activity in ip dosed NMRI mouse assessed as reduction in PTZ-induced lethal convulsion dosed 30 mins before PTZ injection and measured 30 mins post PTZ challenge; format: functional; procedure, shortened: as §4
Mus musculus [16] = assay: Hypnotic effect in NMRI albino mouse assessed as potentiation of pentobarbital sleeping time by measuring duration of loss of righting reflex dosed intraperitoneally 30 mins before pentobarbital challenge; format: functional; procedure, shortened: as §2
Mus musculus [17] = assay: Hypnotic effect in NMRI albino mouse assessed as potentiation of pentobarbital sleeping time by measuring duration of loss of righting reflex at 1 mg/kg, ip dosed 30 mins before pentobarbital challenge; format: functional, organism-based; set-up: dose 1 mg/kg
Procedure, shortened: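 Male NMRI mice (18-22 g), n=8 per group, received diazepam i.p. in DMSO:water (1:10), 5 ml/kg. Pentobarbital 65 mg/kg i.p. followed 30 min later. Sleep time was the duration of loss of righting reflex; mice were kept on an electric blanket against hypothermia. Data are mean + SEM.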

Compound: Nc1nnc(-c2ccccc2)n1Cc1ccccc1
- IC50 [1]: 0.87 nM
- Ki [1]: 0.53 nM

Compound: Cc1cc(=O)n2nc(-c3ccccc3)n(Cc3ccc(F)cc3)c2n1
- IC50 [1]: 1.59 nM
- Ki [1]: 0.97 nM

Compound: Nc1nnc(-c2ccccc2)n1Cc1ccccc1Cl
- IC50 [1]: 2.24 nM
- Ki [1]: 1.37 nM

Compound: Cc1cc(=O)n2nc(-c3ccccc3)n(Cc3ccccc3)c2n1
- IC50 [1]: 2.39 nM
- Ki [1]: 1.46 nM

Compound: Nc1nnc(-c2ccccc2)n1Cc1ccc(F)cc1
- IC50 [1]: 4.45 nM
- Ki [1]: 2.73 nM

Compound: Cc1ncc2n1-c1ccc(Cl)cc1C(c1ccccc1F)=NC2
- Activity (Mus musculus [2]): Active

Compound: Cc1cc(=O)n2nc(-c3ccccc3)n(Cc3ccccc3Cl)c2n1
- ED50 (Mus musculus [3]): 15 mg/kg
- Activity (Mus musculus [4]): inactive
- Activity (Mus musculus [5]): Toxic
- Activity (Mus musculus [6]): inactive
- Activity (Mus musculus [7]): Active
- Activity (Mus musculus [8]): inactive
- Activity (Mus musculus [9]): Non-toxic
- Activity (Mus musculus [10]): Toxic
- Activity (Mus musculus [11]): inactive
- Activity (Mus musculus [12]): Toxic
- Activity (Mus musculus [13]): Non-toxic
- Activity (Mus musculus [14]): Toxic
- ED50 (Mus musculus [15]): 56.6 mg/kg
- Activity (Mus musculus [16]): Dose-dependent effect
- ED50 (Mus musculus [16]; ip): 5 mg/kg
- IC50 [1]: 0.68 nM
- Ki [1]: 0.42 nM

Compound: CN1C(=O)CN=C(c2ccccc2)c2cc(Cl)ccc21 [DIAZEPAM]
- ED50 (Mus musculus [3]): 0.74 mg/kg
- Activity (Mus musculus [6]): inactive
- Activity (Mus musculus [17]): Active
- Activity (Mus musculus [8]): inactive
- ED50 (Mus musculus [15]): 0.75 mg/kg
- IC50 [1]: 2.5 nM
- Ki [1]: 1.53 nM
